High-throughput results deposited in PubChem BioAssay by several laboratories.
Compounds with a hit are over-represented: about 4.1% of the library has one in this group of screens.
SMARCA2 activ – SMARCA2 function activation, primary screen; 370,000 tested, 1% active; activation, % at 9.1 µM; MG213 cells, MMTV-luciferase reporter, dexamethasone, overnight; in the data active = activation above about 7.8%
MC4R ag barr – activates human MC4R beta-arrestin recruitment | P32245 | U2OS MC4R beta-arrestin complementation, luminescence; percent of melanotan II response, DMSO zero | activation, % at 8.9 µM | 360,000 tested, 0.98% active | AID 540308;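 active = activation above a per-plate cutoff, the mean activation of sample wells on that plate plus 3 SD, cut at about 8% in these data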
Target sequence (P32245 whole entry, looked up): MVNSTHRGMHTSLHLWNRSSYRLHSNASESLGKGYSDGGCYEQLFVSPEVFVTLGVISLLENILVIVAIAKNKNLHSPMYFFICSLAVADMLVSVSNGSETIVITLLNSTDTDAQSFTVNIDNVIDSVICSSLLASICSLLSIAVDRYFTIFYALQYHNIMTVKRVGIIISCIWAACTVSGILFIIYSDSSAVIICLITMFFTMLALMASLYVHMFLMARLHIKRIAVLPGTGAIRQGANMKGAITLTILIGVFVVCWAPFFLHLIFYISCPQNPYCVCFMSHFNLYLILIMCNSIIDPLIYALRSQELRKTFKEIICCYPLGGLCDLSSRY
MPTP block – permeability transition pore inhibition. 360,000 tested, 1.4% active. inhibition, % at 10 µM. isolated mouse mitochondria, Ca2+ swelling absorbance, 30 min. AID 602449;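 active = inhibition of 50% or more, scaled per plate between neutral and stimulator controls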
ATG4B inh – ATG4B (human) cysteine protease inhibition | ATG4B cleavage of LC3-PLA2, NBD-HPC fluorescence, 1 h | inhibition, % at 8.33 µM | 340,000 tested, 0.51% active | AID 504462; in the data active = inhibition above about 40%
Target sequence (Q9Y4P1 whole entry, looked up): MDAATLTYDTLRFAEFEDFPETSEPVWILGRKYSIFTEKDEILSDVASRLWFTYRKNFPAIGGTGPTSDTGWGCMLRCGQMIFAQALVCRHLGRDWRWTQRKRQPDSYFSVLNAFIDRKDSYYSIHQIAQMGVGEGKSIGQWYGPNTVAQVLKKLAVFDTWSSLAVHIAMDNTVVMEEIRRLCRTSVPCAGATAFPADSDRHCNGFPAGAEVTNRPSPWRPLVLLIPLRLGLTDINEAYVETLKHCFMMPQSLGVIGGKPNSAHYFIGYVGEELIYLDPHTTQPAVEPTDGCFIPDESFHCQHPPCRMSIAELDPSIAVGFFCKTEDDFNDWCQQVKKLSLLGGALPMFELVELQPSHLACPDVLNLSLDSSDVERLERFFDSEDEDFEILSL
MC4R antag cAMP – blocks human MC4R cAMP signaling. P32245. MC4R-expressing cells, MTII-stimulated cAMP, LANCE TR-FRET. inhibition, % at 6.5 µM. 360,000 tested, 0.48% active. AID 540295;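 active = inhibition above its plate's cutoff, the mean of tested wells on that plate plus 3 SD, cut at about 29% in these data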
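Material: U2OS-MC4R stable cell line | Reagent: Melanotan II challenge after compound preincubation | Doses: One concentration, 6.5 µM nominal | Incubation: 30-min compound preincubation, 1-h Melanotan II challenge, 1-h detection, room temperature | Signal: TR-FRET cAMP assay | Replicates: One well per compound, no replicates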
cAMP nonselect – U2OS forskolin cAMP inhibition counter-screen; shares compounds with MC4R antag cAMP; parental U2OS, LANCE TR-FRET; inhibition, % at 6.5 µM; 1,600 tested, 26% active;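 active = mean inhibition over triplicates above the low-control well mean plus 3 SD, set per campaign, cut at about 13% in these data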;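 note: signal is single emission at 671 nm which falls as cellular cAMP rises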
MC4R antag conf – human MC4R cAMP antagonism confirmation; MC4R-expressing cells, MTII-stimulated cAMP, TR-FRET; inhibition, % at 6.5 µM; 1,600 tested, 27% active; shares compounds with MC4R antag cAMP; in the data active = inhibition above about 29%
Of the large screens only hits and unclear results are named; the others gave an inactive call (follow-up assays come after a bar, where shown).

COc1ccccc1C(=O)NC(=S)N1CCc2ccccc21	MC4R antag cAMP 30 | cAMP nonselect inactive | MC4R antag conf inactive
COCCN(CC(=O)NC1CCCCC1)C(=O)/C=C/C(=O)c1ccc(OC)cc1O	MC4R antag cAMP 41.1 | cAMP nonselect inactive | MC4R antag conf inactive
COC(=O)C1=C(C)N(Cc2ccccc2C(F)(F)F)C(=NCC2CC2)NC1c1cccc(F)c1 (stereo not given)	none (no result: MC4R ag barr, MPTP block, ATG4B inh, MC4R antag cAMP)
O=C(Nc1ccc(F)cc1Cl)C1CCCN1S(=O)(=O)c1cccc2cccnc12 (stereo not given)	none (no result: MC4R ag barr, MPTP block, ATG4B inh, MC4R antag cAMP)
CC(C)NC(=O)C1CCN(C(=O)c2cc3sccc3n2Cc2ccc(F)cc2)CC1	MC4R antag cAMP 32 (no result: SMARCA2 activ) | cAMP nonselect inactive | MC4R antag conf inactive
O=C1c2[nH]nc(-c3ccccc3)c2C(c2cccc(C(F)(F)F)c2)N1c1ccccc1 (stereo not given)	none (no result: MC4R ag barr, MPTP block, ATG4B inh, MC4R antag cAMP)
CCCCN(Cc1ccco1)C(=O)C1CCCN(c2ncnc3c2nc2n3CCCCC2)C1 (stereo not given)	MC4R antag cAMP 32 | cAMP nonselect inactive | MC4R antag conf inactive
CCc1ccc(OCC(=O)NC(C)(C)C)cc1	none
O=C(/C=C/c1ccco1)NC(=S)Nc1cc(-c2nc3ccccc3s2)ccc1Cl	MC4R antag cAMP 34 | cAMP nonselect inactive | MC4R antag conf inactive
C[C@H](CO)N1C[C@H](C)[C@@H](CN(C)C(=O)c2ccncc2)OCc2cn(nn2)CCCC1=O	none (no result: MC4R ag barr, MPTP block, ATG4B inh, MC4R antag cAMP)
O=c1[nH]c(=S)[nH]cc1Oc1ccc(Cl)cc1Cl	MC4R antag cAMP 36 | cAMP nonselect inactive | MC4R antag conf inactive
Cn1ccsc1=NC(=O)c1ccc(Cl)c([N+](=O)[O-])c1	MC4R antag cAMP 35 | cAMP nonselect inactive | MC4R antag conf inactive
CC(C)(C)OC(=O)NCCc1nnc(S(=O)(=O)Cc2ccc(Cl)cc2Cl)o1	MC4R antag cAMP 31 | cAMP nonselect inactive | MC4R antag conf 38
CCOc1ccc(OCC)c(NC(=O)CN(c2ccc(C)cc2)S(=O)(=O)c2c(C)noc2C)c1	MC4R antag cAMP 32 | cAMP nonselect inactive | MC4R antag conf inactive
O=C(CCc1ccccc1-c1ccccc1CCNC(=O)c1ccccc1)NCc1ccccc1	none (no result: MC4R ag barr, MPTP block, ATG4B inh, MC4R antag cAMP)
C=C1C(=O)C23CCC4C(C)(C(=O)OC)CCCC4(C)C2CCC1(O)C3 (stereo not given)	MC4R antag cAMP 40 | cAMP nonselect 22 | MC4R antag conf 38
CCOC(=O)c1c(NC(=O)Cn2nc(C(F)F)cc2C(F)F)sc(C)c1C	none
CC(C)=CCC[C@@]1(C(=O)O)[C@@H]2C/C=C(\C)CC/C=C(\C)CC[C@H]1[C@]1(CC2)CO1	none (no result: MC4R ag barr, MPTP block, ATG4B inh, MC4R antag cAMP)
CC(=O)Nc1ccc(-c2csc(NC(=O)C3CC(=O)N(c4ccc5c(c4)OCCO5)C3)n2)cc1 (stereo not given)	MC4R antag cAMP 35 | cAMP nonselect inactive | MC4R antag conf inactive
COc1ccc(-c2cc(C(F)(F)F)nc(SCC(=O)Nc3ccc4c(c3)OCO4)n2)cc1	none
Cc1csc(NC(=O)c2ccc(COc3ccccc3F)o2)n1	none (no result: MC4R ag barr, MPTP block, ATG4B inh, MC4R antag cAMP)
O=C(CSC1=NS(=O)(=O)c2cc(F)ccc2N1)Nc1ccc(F)cc1	none
COc1ccc(NC(=O)c2sc(=O)n(Cc3ccccc3C#N)c2C)cc1OC	none (no result: ATG4B inh)
Cc1ccc(C(=O)N(C)[C@H]2C[C@H]3c4[nH]c5c(-c6ccc7c(c6)OCO7)cccc5c4CCN3C[C@H]2[C@H](C)O)cc1	none (no result: MC4R ag barr, MPTP block, ATG4B inh, MC4R antag cAMP)
CCOc1cc(C(N)=O)cc(Br)c1OC	none
CCOC(=O)c1ccc(NC(=O)N2CCN(c3cccc(OC)c3)CC2)cc1	MC4R antag cAMP 29 | cAMP nonselect inactive | MC4R antag conf inactive
Cc1cc(NS(=O)(=O)c2ccc(NC(=O)c3oc4ccccc4c3C)cc2)no1	MC4R antag cAMP 29.0 | cAMP nonselect inactive | MC4R antag conf inactive
CCOC(=O)C1(CCOc2ccccc2)CCN(Cc2ccc(OC)c(O)c2)CC1	none
COC(=O)C[C@H]1CC[C@@H]2[C@H](COc3ccc(NC(=O)C(C)C)cc3C(=O)N2C)O1	none (no result: MC4R ag barr, MPTP block, ATG4B inh, MC4R antag cAMP)
Cc1ccc(C)c(Cn2c(C)nc3c(sc(=S)n3-c3ccccc3)c2=O)c1	MC4R antag cAMP 31 | cAMP nonselect inactive | MC4R antag conf inactive
CCOC(=O)CSc1nnc(-c2ccc(NS(=O)(=O)c3ccc(C)cc3)cc2)o1	MC4R antag cAMP 38 | cAMP nonselect inactive | MC4R antag conf inactive
COC(=O)c1c(NC(=O)COC(=O)c2ccc(O)cc2)sc2c1CCCCC2	MC4R antag cAMP 30 | cAMP nonselect inactive | MC4R antag conf inactive
O=C(Cn1ncc(Cl)c(Cl)c1=O)N1CCN(S(=O)(=O)c2ccc3ccccc3c2)CC1	MC4R antag cAMP 49.6 | cAMP nonselect 24.3 | MC4R antag conf 50.8
CCOC(=O)c1c(NC(=O)CCl)sc(CN(C)C)c1-c1ccccc1	MC4R antag cAMP 48 | cAMP nonselect 23 | MC4R antag conf 41
COc1ccccc1NC(=O)OC1CCC12CCCCC2 (stereo not given)	none (no result: MC4R ag barr, MPTP block, ATG4B inh, MC4R antag cAMP)
CN(C)CCN(Cc1ccc(Cl)cc1)c1ccccn1	none
O=C(N[C@H](C(=O)N1CCC[C@H]1C(=O)NCCc1ccccc1Cl)c1ccccc1)c1cccs1	none (no result: MC4R ag barr, MPTP block, ATG4B inh, MC4R antag cAMP)
CC1=Nc2cc(C(=O)N3CCCC3)ccc2Sc2ccc(C)cc21	none
C[C@@H]1CN(c2ccc(N3CCN(C(=O)OC(C)(C)C)C[C@H]3C)cc2C#N)CCN1Cc1ccccc1	none (no result: MC4R ag barr, MPTP block, ATG4B inh, MC4R antag cAMP)
CC(C)C(C(=O)NCC1CCCO1)N(C(=O)CNS(=O)(=O)c1ccc(F)cc1)C1CCCCC1 (stereo not given)	none
Clc1ccc(C2Nc3cccc4cccc(c34)N2)c(Cl)c1	none
O=C(CNS(=O)(=O)c1ccc2ccccc2c1)OCC(=O)c1ccc(Br)s1	MC4R antag cAMP 47 | cAMP nonselect 23 | MC4R antag conf 43
O=C(Nc1nc(-c2ccc(F)cc2)cs1)c1ccc(N2C(=O)CCC2=O)cc1	none
O=C(CSCc1ccc(Cl)cc1Cl)Nc1ccccc1C(=O)Nc1ccc(C(=O)O)cc1	MC4R antag cAMP 30 | cAMP nonselect inactive | MC4R antag conf inactive
O=C(COC(=O)c1cc(S(=O)(=O)N2CCOCC2)ccc1O)Nc1cc(S(=O)(=O)N2CCCC2)ccc1Cl	MC4R antag cAMP 30.4 | cAMP nonselect inactive | MC4R antag conf inactive
O=C(Nc1ccc(Oc2cccc(C(F)(F)F)c2)nc1)c1ccccc1	none
Cn1c(=O)c2c(nc(CN3CCOCC3)n2CCN2CCOCC2)n(C)c1=O	none (no result: SMARCA2 activ)
COc1ccc(C(=O)N2CCN(c3nc(C4CC4)nc4sc(C)c(C)c34)CC2)cc1	none
Cc1ccccc1NC(=O)[C@H]1CC(=O)O[C@@H]1c1ccccc1	none (no result: MC4R ag barr, MPTP block, ATG4B inh, MC4R antag cAMP)
C=CCNc1cccc2c1S(=O)(=O)N[C@H](CC(C)C)CO2	none (no result: MC4R ag barr, MPTP block, ATG4B inh, MC4R antag cAMP)
Cc1ccc(S(=O)(=O)C=CS(=O)(=O)c2ccc(C)cc2)cc1	MC4R antag cAMP 41.6 (no result: ATG4B inh) | cAMP nonselect inactive | MC4R antag conf inactive
Cc1ccc(S(=O)(=O)N(C)C)cc1NC(=O)Cn1c(CN2CCOCC2)nc2ccccc2c1=O	MC4R antag cAMP 36 | cAMP nonselect inactive | MC4R antag conf inactive
